Experimental data as given in ChEMBL document CHEMBL1914423, “New imidazo[2,1-b]thiazole derivatives: synthesis, in vitro anticancer evaluation, and in silico studies” (Eur J Med Chem, 2011).

Key:
[1] = tested on: SK-MEL-28; assay: Anticancer activity against human SK-MEL-28 cells after 48 hrs by SRB assay; format: functional; conditions: SK-MEL-28, 48 h
[2] = tested on: A498; assay: Anticancer activity against human A498 cells after 48 hrs by SRB assay; format: functional; conditions: A498, 48 h
Method in brief: (§1)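 NCI five-dose screen. Cells in RPMI 1640 with 5% FBS and 2 mM L-glutamine, seeded at 5000–40,000 cells/well according to doubling time, then pre-incubated 24 h at 37 °C in 5% CO2. Drugs dissolved in DMSO, five concentrations by 10-fold or 1/2-log dilution. Cells fixed with TCA, SRB-stained, A515 read. IC50 solved from [(Ti−Tz)/(C−Tz)]×100 = 50.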

[3] = tested on: UO-31; assay: Anticancer activity against human UO31 cells after 48 hrs by SRB assay; format: functional; conditions: UO-31, 48 h
Method in brief: (§2)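 NCI-60 five-dose mode: cells in RPMI 1640 with 5% FBS and 2 mM glutamine, plated at 5000–40,000 cells/well, and preincubated 24 h, with time-zero plates TCA-fixed. Drug given at five concentrations (10-fold or ½-log serial dilutions). Cold TCA fixation 60 min at 4 °C, SRB stain, Tris solubilization, A515. IC50 taken where [(Ti−Tz)/(C−Tz)]×100 = 50.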

[4] = tested on: A549; assay: Anticancer activity against human A549 cells after 48 hrs by SRB assay; format: functional; conditions: A549, 48 h; method in brief: as §1
[5] = tested on: OVCAR-8; assay: Anticancer activity against human OVCAR8 cells after 48 hrs by SRB assay; format: functional; conditions: OVCAR-8, 48 h
[6] = tested on: ACHN; assay: Anticancer activity against human ACHN cells after 48 hrs by SRB assay; format: functional; method in brief: as §1
[7] = tested on: MCF7; assay: Anticancer activity against human MCF7 cells after 48 hrs by SRB assay; format: functional; conditions: MCF7, 48 h; method in brief: as §1
[8] = tested on: SNB-19; assay: Anticancer activity against human SNB19 cells after 48 hrs by SRB assay; format: functional; conditions: SNB-19, 48 h
[9] = tested on: HCC 2998; assay: Anticancer activity against human HCC2998 cells after 48 hrs by SRB assay; format: functional; conditions: HCC 2998, 48 h; method in brief: as §1
[10] = tested on: OVCAR-4; assay: Anticancer activity against human OVCAR4 cells after 48 hrs by SRB assay; format: functional; conditions: OVCAR-4, 48 h
[11] = tested on: LOX IMVI; assay: Antiproliferative activity against human LOXIMVI cells after 48 hrs by MTT assay; format: functional, cell-based
[12] = tested on: UACC-62; assay: Anticancer activity against human UACC62 cells after 48 hrs by SRB assay; format: functional; conditions: UACC-62, 48 h; method in brief: as §2
[13] = tested on: MDA-MB-231; assay: Anticancer activity against human MDA-MB-231 cells after 48 hrs by SRB assay; format: functional; conditions: MDA-MB-231, 48 h; method in brief: as §1
[14] = tested on: OVCAR-3; assay: Anticancer activity against human OVCAR3 cells after 48 hrs by SRB assay; format: functional; conditions: OVCAR-3, 48 h
[15] = tested on: SNB-75; assay: Anticancer activity against human SNB75 cells after 48 hrs by SRB assay; format: functional; conditions: SNB-75, 48 h
[16] = tested on: EKVX; assay: Anticancer activity against human EKVX cells after 48 hrs by SRB assay; format: functional; method in brief: as §1
[17] = tested on: NCI-H522; assay: Anticancer activity against human NCI-H522 cells after 48 hrs by SRB assay; format: functional; conditions: NCI-H522, 48 h
[18] = tested on: PC-3; assay: Anticancer activity against human PC3 cells after 48 hrs by SRB assay; format: functional; conditions: PC-3, 48 h
[19] = tested on: SW-620; assay: Anticancer activity against human SW620 cells after 48 hrs by SRB assay; format: functional; conditions: SW-620, 48 h; method in brief: as §2
[20] = tested on: HCT-116; assay: Anticancer activity against human HCT116 cells after 48 hrs by SRB assay; format: functional; conditions: HCT-116, 48 h; method in brief: as §1
[21] = tested on: SK-MEL-2; assay: Anticancer activity against human SK-MEL-2 cells after 48 hrs by SRB assay; format: functional; conditions: SK-MEL-2, 48 h
[22] = tested on: HL-60(TB); assay: Anticancer activity against human HL-60(TB) cells after 48 hrs by SRB assay; format: functional; conditions: HL-60, 48 h
Method in brief: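 NCI-60 five-dose screen. Cells grown in RPMI 1640 with 5% FBS and 2 mM L-glutamine, seeded at 5000–40,000 cells/well, and held 24 h at 37 °C and 5% CO₂ before drug. DMSO stocks were diluted into five concentrations (10-fold or ½-log steps). Settled suspension cells were fixed with cold TCA, SRB-stained, and read at 515 nm. […] was taken where [(Ti−Tz)/(C−Tz)]×100 = 50.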

[23] = tested on: IGROV-1; assay: Anticancer activity against human IGROV1 cells after 48 hrs by SRB assay; format: functional; conditions: IGROV-1, 48 h; method in brief: as §1
[24] = tested on: OVCAR-5; assay: Anticancer activity against human OVCAR5 cells after 48 hrs by SRB assay; format: functional; conditions: OVCAR-5, 48 h
[25] = tested on: NCI-H226; assay: Anticancer activity against human NCI-H226 cells after 48 hrs by SRB assay; format: functional; conditions: NCI-H226, 48 h
[26] = tested on: U-251; assay: Anticancer activity against human U251 cells after 48 hrs by SRB assay; format: functional; conditions: U-251, 48 h; method in brief: as §2
[27] = tested on: Malme-3M; assay: Antiproliferative activity against human MALME-3M cells after 48 hrs by MTT assay; format: functional, cell-based
[28] = tested on: RXF 393; assay: Anticancer activity against human RXF393 cells after 48 hrs by SRB assay; format: functional; conditions: RXF 393, 48 h
[29] = read-out: LC50 (the source's name)

O=C(NCCNc1nccc(-c2c(-c3cccc(O)c3)nc3sccn23)n1)c1ccccc1
GI50 [1]: 336 nM
TGI [1]: 99.1 µM
CC50 [1, 29]: > 100 µM
GI50 [2]: 3.68 µM
TGI [2]: 19.3 µM
CC50 [2, 29]: 58 µM
GI50 [3]: 12.2 µM
TGI [3]: 88.7 µM
CC50 [3, 29]: > 100 µM
GI50 [4]: 9.21 µM
TGI [4]: 46.5 µM
GI50 [5]: 11.1 µM
TGI [5]: 78.8 µM
CC50 [5, 29]: > 100 µM
GI50 [6]: 6.43 µM
TGI [6]: 34.9 µM
CC50 [6, 29]: > 100 µM
GI50 [7]: 3.24 µM
TGI [7]: 14.9 µM
CC50 [7, 29]: 46.5 µM
GI50 [8]: 29.4 µM
TGI [8]: > 100 µM
CC50 [8, 29]: > 100 µM
GI50 [9]: 13.8 µM
TGI [9]: 31.2 µM
CC50 [9, 29]: 70.3 µM
GI50 [10]: 13.9 µM
TGI [10]: 84.6 µM
CC50 [10, 29]: > 100 µM
IC50 [11]: 3.22 µM
GI50 [12]: 211 nM
TGI [12]: 1370 nM
CC50 [12, 29]: 25.2 µM
GI50 [13]: 7.05 µM
TGI [13]: 31.5 µM
CC50 [13, 29]: > 100 µM
GI50 [14]: 12.3 µM
TGI [14]: 64.8 µM
CC50 [14, 29]: > 100 µM
GI50 [15]: 3.27 µM
TGI [15]: 28.1 µM
CC50 [15, 29]: > 100 µM
GI50 [16]: 25 µM
TGI [16]: > 100 µM
GI50 [17]: 5.76 µM
TGI [17]: 25.5 µM
CC50 [17, 29]: 93.9 µM
GI50 [18]: 11.9 µM
TGI [18]: 65.7 µM
CC50 [18, 29]: > 100 µM
GI50 [19]: 18 µM
TGI [19]: 79.4 µM
CC50 [19, 29]: > 100 µM
GI50 [20]: 4.82 µM
TGI [20]: 17.5 µM
CC50 [20, 29]: 49.6 µM
GI50 [21]: 2940 nM
TGI [21]: 12.9 µM
CC50 [21, 29]: 48.8 µM
GI50 [22]: 10.2 µM
TGI [22]: 29.6 µM
GI50 [23]: 3.61 µM
TGI [23]: 50.8 µM
CC50 [23, 29]: > 100 µM
GI50 [24]: 18.3 µM
TGI [24]: 61.8 µM
CC50 [24, 29]: > 100 µM
GI50 [25]: 7.95 µM
TGI [25]: 45.3 µM
GI50 [26]: 17.9 µM
TGI [26]: > 100 µM
CC50 [26, 29]: > 100 µM
IC50 [27]: 205 nM
GI50 [28]: 4.14 µM
TGI [28]: 22.2 µM
CC50 [28, 29]: 98.1 µM
